SUMO1 PPI mod: SUMO1-SIM interaction modulation; P63165; 360,000 compounds, 0.33% hits; inhibition, % at 20 µM; AID 602429; SUMO1 binding to a labelled peptide, TR-FRET, 1 h; in the data active = inhibition above about 37%
Target sequence (P63165 whole entry, looked up): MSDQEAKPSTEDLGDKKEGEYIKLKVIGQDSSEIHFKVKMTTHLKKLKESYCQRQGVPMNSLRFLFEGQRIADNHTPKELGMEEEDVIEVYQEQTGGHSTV
DNMT1 inh: inhibitors of human DNMT1 | 360,000 compounds, 0.83% hits | DNMT1 molecular beacon, Hinp1I cleavage, fluorescence | inhibition (reported as % activation of signal), % at 10 µM | AID 588458 | P26358; in the data active = inhibition above about 50%
NadD inh: blocks S. aureus nicotinate mononucleotide adenylyltransferase; purified NadD enzyme, colorimetric absorbance read-out; 360,000 compounds, 0.78% hits; inhibition, % at 20 µM; in the data active = inhibition above about 26%
STEP block: STEP (human) phosphatase inhibition | P54829 | recombinant STEP, OMFP fluorogenic substrate, fluorescence | inhibition, % at 20 µM | 360,000 compounds, 0.25% hits | AID 588621;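 active = inhibition at 20 µM, scaled per plate between control wells, above about 37%, limit read from the data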
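material = STEP tyrosine phosphatase | reagent = fluorogenic phosphatase substrate OMFP at 25 µM final | doses = single compound dose of 20 µM, 1% DMSO final | schedule = 20 min reaction, room temperature, in the dark | measured by = fluorescence, 480/540 nm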
Scp-1 inhibitor: Scp-1 (human) phosphatase inhibition; Q9GZU7; Recombinant Scp1, phosphopeptide, malachite green phosphate absorbance; inhibition, % at 20 µM; 340,000 compounds, 0.88% hits;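 active = inhibition above about 50% at 20 µM, limit read from the data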
Target sequence (Q9GZU7 76-261 limits assumed): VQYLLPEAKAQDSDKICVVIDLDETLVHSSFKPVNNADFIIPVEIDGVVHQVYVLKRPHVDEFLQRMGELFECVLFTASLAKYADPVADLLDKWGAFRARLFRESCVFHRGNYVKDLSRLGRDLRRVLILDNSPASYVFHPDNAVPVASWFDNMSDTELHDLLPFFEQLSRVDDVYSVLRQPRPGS
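assay system = SCP-1 phosphatase catalytic domain, residues 76-261 | buffer or medium = 50 mM Tris acetate pH 5.5, 0.005% Tween-20, 10 mM MgCl2 | incubation = enzyme reaction 45 min at room temperature, colour 5 min, stabilisation 30 min | signal = Phosphate-binding colour reagent, absorbance read at 630 nm | measure = % inhibition at 20 µM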
LMPTP block: blocks human LMPTP phosphatase; P24666; recombinant LMPTP-A, OMFP fluorogenic substrate, fluorescence intensity; inhibition, % at 20 µM; 360,000 compounds, 0.22% hits; AID 651560;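 active = compounds that cut the enzyme signal by at least half of the control window in the single-dose screen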
Target sequence (P24666 whole entry, looked up): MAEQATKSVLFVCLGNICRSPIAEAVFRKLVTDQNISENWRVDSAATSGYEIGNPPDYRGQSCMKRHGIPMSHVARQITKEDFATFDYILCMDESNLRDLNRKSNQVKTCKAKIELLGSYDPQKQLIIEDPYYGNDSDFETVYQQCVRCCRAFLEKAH
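Test system – LMPTP-A enzyme · Amount – LMPTP-A at 0.625 nM final in the reaction · Buffer or medium – Bis-Tris pH 6.0, DTT, detergent · Reagent – OMFP 400 µM · Doses – single 20 µM dose · Schedule – reaction 50 min, room temperature, dark · Detection – fluorescence intensity of OMFP turnover product · Evaluation – percent inhibition versus substrate-only and uninhibited controls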
Beacon interf DR: counter-screen for DNMT1 inhibitors: spectral interference, dose response; AID 602382; molecular beacon fluorescence; shares compounds with DNMT1 inh; 200 tested, under 10 active; IC50, µM; call rule not given here
DNMT1 confirm: confirmation of human DNMT1 inhibitors; inhibition, % at 10 µM; DNMT1 molecular beacon HinP1I cleavage, fluorescence; shares compounds with DNMT1 inh; 2,300 compounds, 8% hits;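 active = average inhibition of at least 30% in the single-concentration confirmation test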
Beacon interf: beacon fluorescence artifact counter-screen; 2,300 compounds, 1% hits; activation (fluorescence interference), % at 10 µM; shares compounds with DNMT1 inh; DNMT1 molecular beacon spectral interference counterscreen, fluorescence 485/520; AID 602387;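 active = activation of at least 30% at 10 µM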;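 also: DNMT1 catalytic domain with a HinP1I cleavage step and a FAM/dabcyl DNA beacon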
Numbers stand for hits; i = inactive; nt = no result given. Most compounds without a hit are left out; they make up all but 2.3% or so of the library.

SMILES	SUMO1 PPI mod	DNMT1 inh	NadD inh	STEP block	Scp-1 inhibitor	LMPTP block	DNMT1 confirm	Beacon interf	others
CC(=O)c1cccc(NC(=O)C(C)OC(=O)/C=C/c2cccs2)c1 (configuration not stated)	i	i	i	i	i	i	nt	nt
Oc1ccc(CNc2ccccc2)c2cccnc12	i	i	i	i	i	i	nt	nt
Cc1cccc(CC(=O)Nc2cc(=O)n(C)c(=O)n2C)c1	i	i	i	i	i	i	nt	nt
CCCC(=O)NNC(=O)Nc1ccccc1	i	i	i	i	i	i	nt	nt
COC(=O)CNC(=O)CCc1nnc(C2(c3ccc(Cl)cc3)CCC2)o1	i	58.2	i	i	i	i	i	i
O=C(CCCN1C(=O)/C(=C\c2ccccc2)SC1=S)Nc1ccc(C(=O)O)cc1	i	i	i	i	i	i	nt	nt
CCCC1=NN2C(=N)/C(=C\c3ccc(SCc4ccco4)o3)C(=O)N=C2S1	50.4	104.9	i	i	80.9	51.4	i	i
O=C1C(Cl)=C(N2CCCCCC2)C(=O)N1c1ccc(Cl)cc1	i	i	i	i	i	i	nt	nt
CC(=O)c1ccc(C(=O)Nc2ccc3c(c2)C(=O)NC3=O)cc1	i	i	i	i	i	i	nt	nt
COc1cccc(NS(=O)(=O)c2ccc3c(c2)C2C=CCC2C(c2ccc(C(=O)O)cc2)N3)c1 (configuration not stated)	44.0	89.7	i	i	i	i	i	i	Beacon interf DR=i
COc1ccc(C(=O)OCC(=O)Nc2sccc2C(N)=O)cc1OC	i	i	i	i	i	i	nt	nt
NC(=S)NN=Cc1ccc(-c2ccc(S(=O)(=O)Nc3ncccn3)cc2)o1	i	88.6	i	i	i	i	i	i
CCN(CC)S(=O)(=O)c1cc(NC(=O)c2ccc3c(c2)NC(=O)C(C)S3)ccc1C (configuration not stated)	i	i	i	i	i	i	nt	nt
O=C(O)CCN1C(=O)/C(=C\c2ccc(OCc3ccccc3)c(OCc3ccccc3)c2)SC1=S	i	98	31	i	i	i	i	i
O=C(COC(=O)CCN1C(=O)/C(=C\C=C\c2ccccc2)SC1=S)Nc1cc(F)ccc1F	i	75.3	35.3	i	i	i	i	i
Cc1ccccc1-c1cccc([C@@H]2C[C@H]3[C@H](CON3C)CN2C(=O)CCc2ccccc2)c1	i	78	i	i	i	i	i	i
COC(=O)c1sc(N2C(=O)c3oc4ccccc4c(=O)c3C2c2cccs2)nc1C (configuration not stated)	i	60	i	i	i	i	i	i
O=C(COc1ccc2c(-c3ccccc3)cc(=O)oc2c1)NCCCN1CCOCC1	i	i	i	i	i	i	nt	nt
CCOC(=O)[C@]12CCC=C1N(Cc1ccc3c(c1)OCO3)C(=O)[C@H](CC(=O)NCCCN1CCCC1=O)C2	i	nt	i	nt	nt	i	nt	nt
CCCCNC(=O)C1(C)CCCCN1C(=O)c1ccno1 (configuration not stated)	i	i	i	i	nt	i	nt	nt
Cc1cc2cc(CNC(=O)Nc3ccccc3)ccc2n1C	i	54	i	i	i	i	i	i
COc1ccc2nc(C)cc(Nc3ccc(N4CCN(C)CC4)cc3)c2c1	i	70	i	i	i	i	33	i	Beacon interf DR=i
Cc1cccc(C)c1NC(=O)C1C(c2ccccc2)=Nc2ccccc2N1C(=O)c1cnccn1 (configuration not stated)	i	nt	nt	nt	nt	i	nt	nt
CC(=O)c1ccc(-n2nnnc2SCC(=O)NC2CCCCC2)cc1	i	68	i	i	i	i	i	i
O=C(COC(=O)Cc1cccc(F)c1)NC(=O)NC1CCCCC1	i	i	i	i	i	i	nt	nt
SMILES	SUMO1 PPI mod	DNMT1 inh	NadD inh	STEP block	Scp-1 inhibitor	LMPTP block	DNMT1 confirm	Beacon interf	others
COc1ccc([C@H]2[C@H](C(=O)C(C)(C)C)N3N=Cc4ccccc4C3[C@]23N=C(c2ccccc2)OC3=O)cc1OC (some centres not stated)	i	55.0	i	i	i	i	i	i
Cc1ccc(C)c(/C(O)=C2/C(=O)C(=O)N(CCN3CCOCC3)C2c2ccco2)c1 (configuration not stated)	i	83	i	i	i	i	i	i
CCOC(=O)C1(C)CCCN1C(=O)c1cccc2ccccc12 (configuration not stated)	i	i	i	i	nt	i	nt	nt
COc1ccc(NC(=O)c2ccccc2NS(=O)(=O)c2ccc(CNC(C)=O)cc2)c(OC)c1	i	i	i	i	i	i	nt	nt
Cc1cc(OCC(=O)N(Cc2ccccc2)C2CCS(=O)(=O)C2)ccc1Cl (configuration not stated)	i	i	i	i	i	i	nt	nt
Cc1c(=O)n(OCc2ccccc2F)c2ccccc2[n+]1[O-]	i	84	i	i	i	i	i	i
Cc1ccc(NC(=O)CCN2CC(C)OC(C)C2)cc1 (configuration not stated)	i	i	i	i	i	i	nt	nt
CC(C)[C@H](NC(=O)OC(C)(C)C)c1cc(C(=O)N2CCOCC2)c(N)s1	i	nt	nt	nt	nt	i	nt	nt
Cc1ccc(C(=O)OCC(=O)NCc2ccco2)cc1	i	i	i	i	i	i	nt	nt
Cc1ccc(/C=N/NC(=O)c2cc3c(ccc4ccccc43)o2)cc1[N+](=O)[O-]	i	80.3	i	i	i	i	i	i
O=C(NCCNC(=O)c1cccnc1)c1ccc(Br)cc1	i	i	i	i	i	i	nt	nt
CN(C)C(=O)CCc1ccc2c3c([nH]c2c1)[C@]1(CCC2CCCC2)[C@@H](C(=O)N2CCOCC2)C[C@H](CC(=O)NCCc2ccccn2)C(=O)N1CC3	i	i	i	i	i	i	nt	nt
Cn1ncc(N=Cc2c(O)ccc3ccccc23)c1C(=O)Nc1cccc(Cl)c1	i	51	i	i	i	i	i	i
O=C(O)C1Oc2cc3ccccc3cc2O1	i	55.2	i	i	i	i	i	i
O=C(NC1CCCCC1)C(c1ccncc1)n1c(=O)c(-c2cc3ccccc3[nH]2)nc2ccccc21 (configuration not stated)	i	nt	nt	nt	nt	i	nt	nt
CCCNC(=O)C1(C)CCCN(CC(=O)c2ccc3c(c2)OCCO3)C1 (configuration not stated)	i	i	i	i	nt	i	nt	nt
CSC(=Nc1ccccc1)N=C(SCc1ccccc1)N(C)C	i	i	i	i	i	i	nt	nt
OC(c1ccccc1)C(Nc1ccccn1)c1ccccc1 (configuration not stated)	i	55	i	i	i	i	i	i

Source: PubChem
